# In ChEMBL document CHEMBL1124226, “Benzothiopyranoindazoles, a new class of chromophore modified anthracenedione anticancer agents. Synthesis and activity against murine leukemias” (J Med Chem, 1988):
# Legend:
# [1] = test system: P388; assay: In vivo for the optimal dose for activity against P388 leukemia per injection; format: functional, Mus musculus
# Procedure, shortened: (§1)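 P388 leukemia in mice, drug given ip on days 1-5 (Q01D×5, IP/IP, NCI testing protocol). Optimum response taken over doses, expressed as mg/kg per injection. Read-outs are %T/C survival and net log cell kill (Schabel method). Cured mice are included in the %T/C and net kill calculations.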
# [2] = test system: L1210; assay: In vitro for its inhibitory activity against murine L1210 leukemia; format: functional, cell-based; details: Mus musculus
# [3] = test system: P388; assay: Percentage T/C survival (treated vs control) against P388 leukemia (day 30 surv); format: functional, Mus musculus; procedure, shortened: as §1
# [4] = test system: P388 leukemia (mouse); assay: Net log value for P388 leukemia cell kill in mice was determined
# [5] = test system: L1210; assay: In vitro for its inhibitory activity against murine L1210 leukemia; Inactive; format: functional, cell-based, Mus musculus
# [6] = test system: Mus musculus; assay: The compound was evaluated in vivo for the optimal dose for activity against murine B-16 melanoma; format: functional
# Procedure, shortened: (§2)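 Murine B-16 melanoma in vivo. Optimal dose given as mg/kg per injection. Response is % T/C survival, with day-60 survivors reported as number per group (of 10 or 6).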
# [7] = species: Mus musculus; assay: % T/C survival against murine B-16 melanoma (day 60 surv); format: functional; procedure, shortened: as §2
SMILES,Dose [1],IC50 [2],T/C [3],Net log cell kill [4],IC50 [5],Dose [6],T/C [7]
CCN(CC)CCn1nc2c3c(c(NC(=O)CN)ccc31)Sc1ccccc1-2.Cl.O,20 mg/kg,15 nM,184%,2.4,,,
CCN(CC)CCn1nc2c3c(c(N)ccc31)Sc1cccc(O)c1-2,,61 nM,,,,,
Br.CCN(CC)CCn1nc2c3c(c(NCCNCCO)ccc31)Sc1c(O)ccc(O)c1-2,50 mg/kg,,,0.1,Not Active,,
Cl.NCCn1nc2c3c(c(NCCNCCO)ccc31)Sc1ccccc1-2,12.5 mg/kg,22 nM,233%,> 6.7,,,
Br.CCN(CC)CCn1nc2c3c(c(NCCN)ccc31)Sc1cccc(O)c1-2,12.5 mg/kg,48 nM,177%,2.8,,,
CCN(CC)CCn1nc2c3c(c(Cl)ccc31)[S+]([O-])c1ccccc1-2 (centres undefined),,,,,Not Active,,
CCN(CC)CCn1nc2c3c(c(NC(=O)CN)ccc31)Sc1cc(O)ccc1-2.Cl.O,100 mg/kg,140 nM,195%,,,,
COc1cccc2c1C(=O)c1c(O)c3c(c(O)c1C2=O)C[C@@](O)(C(=O)CO)C[C@@H]3O[C@H]1C[C@H](N)[C@H](O)[C@H](C)O1 [DOXORUBICIN],2 mg/kg,,232%,,,1 mg/kg,434%
CC(=O)NCCn1nc2c3c(c(NCCN4CCOC4=O)ccc31)Sc1ccccc1-2,12.5 mg/kg,,100%,-1.6,Not Active,,
CC(=O)NCCn1nc2c3c(c(N)ccc31)Sc1ccccc1-2.Cl,100 mg/kg,,100%,-1.7,Not Active,,
Cl.O.O=S1(=O)c2ccccc2-c2nn(CCNCCO)c3ccc(NCCNCCO)c1c23,200 mg/kg,,168%,2.5,Not Active,,
CCN(CC)CCn1nc2c3c(c(NCCNC(=O)OC(C)(C)C)ccc31)Sc1cccc(OC)c1-2,,,,,Not Active,,
CCN(CC)CCn1nc2c3c(c(N)ccc31)Sc1ccc(OC)cc1-2.Cl,50 mg/kg,1500 nM,,1.4,,,
CCN(CC)CCNc1ccc2c3c(nn2CCN(CC)CC)-c2ccccc2Sc13.Cl,25 mg/kg,50 nM,,1.6,,,
CCN(CC)CCn1nc2c3c(c(N)ccc31)Sc1c(OC)cccc1-2.Cl,25 mg/kg,,109%,-1.5,Not Active,,
CCN(CC)CCn1nc2c3c(c(NCCCN)ccc31)Sc1ccccc1-2.Cl.O,50 mg/kg,260 nM,262%,> 6.6,,,
CN(C)CCCn1nc2c3c(c(N)ccc31)Sc1ccccc1-2.Cl.O,100 mg/kg,2000 nM,197%,4,,,
CCN(CC)CCNc1ccc2c3c(nn2CCNCCO)-c2ccccc2Sc13.Cl.O,25 mg/kg,240 nM,,0.5,,,
CCN(CC)CCn1nc2c3c(c(NCCN)ccc31)Sc1ccc(O)cc1-2.Cl.O,0.8 mg/kg,2.6 nM,186%,,,,
CCN(CC)CCn1nc2c3c(c(N)ccc31)Sc1cc(OC)ccc1-2.Cl.O,,,,,Not Active,,
CCN(CC)CCn1nc2c3c(c(N)ccc31)Sc1cc(O)ccc1-2,,190 nM,,,,,
CCN(CC)CCn1nc2c3c(c(NCCN4CCOC4=O)ccc31)Sc1ccccc1-2,100 mg/kg,810 nM,,6,,,
O=S1(=O)c2ccccc2-c2nn(CCNCCO)c3ccc(Cl)c1c23,,920 nM,,,,,

SMILES,Dose [1],IC50 [2],T/C [3],Net log cell kill [4],IC50 [5],Dose [6],T/C [7]
CCN(CC)CCn1nc2c3c(c(NCCN4CCOC4=O)ccc31)Sc1ccc(OC)cc1-2.Cl.O,100 mg/kg,,220%,6,Not Active,,
O=C1OCCN1CCNc1ccc2c3c(nn2CCNCCO)-c2ccccc2Sc13,,540 nM,,,,,
CCN(CC)CCn1nc2c3c(c(NC(=O)CNC(=O)OC(C)(C)C)ccc31)Sc1cc(OC)ccc1-2,,,,,Not Active,,
CCN(CC)CCn1nc2c3c(c(NCCNC(=O)OC(C)(C)C)ccc31)Sc1cc(OC)ccc1-2,6.3 mg/kg,,93%,,Not Active,,
CCN(CC)CCn1nc2c3c(c(NCCN)ccc31)Sc1ccc(OC)cc1-2.Cl.O,12.5 mg/kg,210 nM,,3.9,,,
CCN(CC)CCn1nc2c3c(c(NCCN4C(=O)c5ccccc5C4=O)ccc31)Sc1c(OC)cccc1-2,12.5 mg/kg,,107%,-1.5,Not Active,,
CCN(CC)CCn1nc2c3c(c(N)ccc31)Sc1ccc(O)cc1-2.Cl.O,6.3 mg/kg,11 nM,,> 6.7,,1.8 mg/kg,264%
CCN(CC)CCn1nc2c3c(c(NCCNCCO)ccc31)Sc1ccc(OC)cc1-2.Cl,25 mg/kg,200 nM,,3.2,,,
CCN(CC)CCn1nc2c3c(c(NCCN)ccc31)Sc1c(O)cccc1-2.Cl.O,6.3 mg/kg,,122%,-0.9,Not Active,,
CN(C)CCCn1nc2c3c(c(NCCN)ccc31)Sc1ccccc1-2.Cl.O,12.5 mg/kg,27 nM,,> 6.7,,,
Cl.NCCn1nc2c3c(c(N)ccc31)Sc1ccccc1-2,12.5 mg/kg,100 nM,181%,3.1,,,
CCN(CC)CCn1nc2c3c(c(N)ccc31)Sc1cccc(OC)c1-2,,2000 nM,,,,,
Br.Nc1ccc2c3c(nn2CCNCCO)-c2cc(O)ccc2Sc13,3.1 mg/kg,23 nM,192%,4.2,,,
CCN(CC)CCn1nc2c3c(c(NCCN4CCOC4=O)ccc31)Sc1ccc(O)cc1-2.Cl.O,12.5 mg/kg,4.3 nM,,,,,
CCN(CC)CCn1nc2c3c(c(Cl)ccc31)S(=O)(=O)c1ccccc1-2,,2200 nM,,,,,
CCN(CC)CCn1nc2c3c(c(N)ccc31)Sc1ccccc1-2,25 mg/kg,100 nM,,2.2,,12 mg/kg,112%
CN(C)CCn1nc2c3c(c(N)ccc31)Sc1ccccc1-2.Cl.O,12.5 mg/kg,63 nM,165%,1.8,,,
CC(=O)OCCN(CCn1nc2c3c(c(N)ccc31)Sc1ccccc1-2)C(C)=O.Cl,400 mg/kg,,117%,-1.3,Not Active,,
CN(C)CCn1nc2c3c(c(NCCN)ccc31)Sc1ccccc1-2.Cl.O,12.5 mg/kg,15 nM,270%,> 6.7,,,
CCN(CC)CCNc1ccc2c3c(nn2CCN(CC)CC)-c2ccccc2S(=O)(=O)c13,12.5 mg/kg,,101%,-1.6,Not Active,,
CCN(CC)CCn1nc2c3c(c(NCCN)ccc31)Sc1cc(OC)ccc1-2.Cl.O,25 mg/kg,,133%,-0.4,Not Active,,
CCN(CC)CCn1nc2c3c(c(NCCN)ccc31)S(=O)(=O)c1ccccc1-2.Cl.O,100 mg/kg,1200 nM,159%,1.8,,,
